From ChEMBL document CHEMBL4364266, “Design, synthesis and biological evaluation of novel 2,3,4,9-tetrahydro-1H-pyrido[3,4-b]indole triazole derivatives as potent TRPV1 antagonists” (Eur J Med Chem, 2019)

target: T1, Transient receptor potential cation channel subfamily V member 1 (Homo sapiens, UniProt Q8NER1); assay: Antagonist activity at capsaicin-induced human recombinant TRPV1 expressed in CHO-K1 cells co-expressing aequorin incubated for 2.5 mins in presence of ATP followed by capsaicin addition by luminescence assay; type: cell-based
Method in brief: (§1)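 Aequorin cells expressing recombinant human TRPV1 were loaded with coelenterazine for 4 h in the dark. Assay buffer was DMEM-F12 with 15 mM HEPES (pH 7.0) and 0.1% BSA. Cells were added to compound and incubated 2.5 min, then challenged with capsaicin or with HCl at pH 5.0, and luminescence was read at once. Digitonin (100 µM) and ATP (50 µM) served as reference blanks. Mean ± SEM of at least three experiments.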

T1 sequence (Q8NER1 whole entry): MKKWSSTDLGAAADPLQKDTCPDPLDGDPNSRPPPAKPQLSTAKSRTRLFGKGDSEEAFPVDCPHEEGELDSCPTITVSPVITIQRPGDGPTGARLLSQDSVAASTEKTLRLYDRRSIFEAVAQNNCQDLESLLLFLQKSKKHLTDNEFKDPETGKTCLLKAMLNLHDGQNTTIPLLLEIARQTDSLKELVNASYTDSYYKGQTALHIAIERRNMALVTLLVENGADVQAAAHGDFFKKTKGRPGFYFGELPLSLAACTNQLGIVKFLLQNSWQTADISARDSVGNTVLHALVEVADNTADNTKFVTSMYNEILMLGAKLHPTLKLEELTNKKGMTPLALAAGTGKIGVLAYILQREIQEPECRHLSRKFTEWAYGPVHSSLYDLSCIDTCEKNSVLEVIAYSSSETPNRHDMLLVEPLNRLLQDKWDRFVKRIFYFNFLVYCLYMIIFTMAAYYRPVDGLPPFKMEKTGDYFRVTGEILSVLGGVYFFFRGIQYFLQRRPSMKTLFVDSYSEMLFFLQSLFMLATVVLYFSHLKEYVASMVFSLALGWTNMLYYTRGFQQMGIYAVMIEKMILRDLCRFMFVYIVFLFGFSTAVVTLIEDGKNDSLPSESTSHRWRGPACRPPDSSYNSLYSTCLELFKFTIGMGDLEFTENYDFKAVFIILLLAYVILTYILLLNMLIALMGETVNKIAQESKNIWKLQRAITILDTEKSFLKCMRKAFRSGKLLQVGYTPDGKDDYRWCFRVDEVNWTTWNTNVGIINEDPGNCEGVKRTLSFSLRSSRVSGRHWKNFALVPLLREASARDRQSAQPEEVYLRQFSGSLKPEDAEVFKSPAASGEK

For `Fc1ccccc1-n1cc(CN2CCc3c([nH]c4ccccc34)C2)nn1`, which IC50 is on record?
The IC50 was 0.232 µM.

Which IC50 does the source give for `Brc1ccc(-n2cc(CN3CCc4c([nH]c5ccccc45)C3)nn2)cc1` here?
The IC50 was 0.788 µM.

Which IC50 does the source give for `Fc1cccc(-n2cc(CN3CCc4ccccc43)nn2)c1` here?
The IC50 was 19.4 µM.

With `O=[N+]([O-])c1cc(Cl)ccc1-n1cc(CN2CCc3c([nH]c4ccccc34)C2)nn1` as the molecule, how does the IC50 read?
Its IC50 is 0.394 µM.

For `CC(C)(C)c1ccc(-n2cc(CN3CCc4cc(Cl)ccc43)nn2)cc1`, which IC50 is on record?
Its IC50 is 27.1 µM.

For `COc1ccc(-n2cc(CN3CCc4c([nH]c5ccccc45)C3)nn2)cc1OC`, which IC50 is on record?
The IC50 was 1.12 µM.

How did the IC50 turn out when `Clc1ccc(-n2cc(CN3CCc4c([nH]c5ccccc45)C3)nn2)cc1Cl` was run?
The IC50 was 0.341 µM.

`Clc1ccc(-n2cc(CN3CCc4c([nH]c5ccccc45)C3)nn2)cc1` was tested. Which IC50 did it give?
Its IC50 is 0.495 µM.

With `CC(C)c1cccc(-n2cc(CN3CCc4c([nH]c5ccccc45)C3)nn2)c1` as the molecule, how does the IC50 read?
Its IC50 is 1.67 µM.

`Clc1ccc(-n2cc(CN3CCc4ccccc43)nn2)cc1` was tested. Which IC50 did it give?
The IC50 was 12.6 µM.

For `FC(F)(F)c1ccc(-n2cc(CN3CCc4c([nH]c5ccccc45)C3)nn2)cc1`, which IC50 is on record?
The IC50 was 0.204 µM.

For `Clc1ncccc1-n1cc(CN2CCc3c([nH]c4ccccc34)C2)nn1`, which IC50 is on record?
Its IC50 is 3.49 µM.

target: T1, Transient receptor potential cation channel subfamily V member 1; assay: Antagonist activity at low pH-induced human recombinant TRPV1 expressed in CHO-K1 cells co-expressing aequorin at 50 uM incubated for 2.5 mins in presence of ATP followed by hydrochloride addition at pH 5 by luminescence assay relative to control; type: cell-based; method in brief: as §1

`Cc1cc(C)nc(-n2cc(CN3CCc4c([nH]c5ccccc45)C3)nn2)c1` was tested. Which inhibition did it give?
The inhibition was 13%.

For `Cc1ccc(-n2cc(CN3CCc4c([nH]c5ccccc45)C3)nn2)cc1Cl`, which inhibition is on record?
Its inhibition is 48%.

`Clc1ccc(-n2cc(CN3CCc4cc(Cl)ccc43)nn2)cc1` was tested. Which inhibition did it give?
Its inhibition is 34%.

`Fc1ccccc1-n1cc(CN2CCc3c([nH]c4ccccc34)C2)nn1` was tested. Which inhibition did it give?
Its inhibition is 57%.

How did the inhibition turn out when `CC(C)c1ccccc1-n1cc(CN2CCc3ccccc32)nn1` was run?
Its inhibition is 39%.

`Brc1ccc(-n2cc(CN3CCc4c([nH]c5ccccc45)C3)nn2)cc1` was tested. Which inhibition did it give?
The inhibition was 78%.

`Fc1cccc(-n2cc(CN3CCc4ccccc43)nn2)c1` was tested. Which inhibition did it give?
Its inhibition is 35%.

With `CC(C)c1cccc(-n2cc(CN3CCc4ccccc43)nn2)c1` as the molecule, how does the inhibition read?
The inhibition was 17%.

For `Cc1cc(C)c(-n2cc(CN3CCc4c([nH]c5ccccc45)C3)nn2)c(C)c1`, which inhibition is on record?
The inhibition was 13%.

With `O=[N+]([O-])c1cc(Cl)ccc1-n1cc(CN2CCc3c([nH]c4ccccc34)C2)nn1` as the molecule, how does the inhibition read?
The inhibition was 67%.

For `CC(C)(C)c1ccc(-n2cc(CN3CCc4cc(Cl)ccc43)nn2)cc1`, which inhibition is on record?
The inhibition was 24%.

How did the inhibition turn out when `Fc1ccc2c(c1)CCN2Cc1cn(-c2ccc(Cl)cc2)nn1` was run?
Its inhibition is 12%.

With `COc1ccc(-n2cc(CN3CCc4c([nH]c5ccccc45)C3)nn2)cc1OC` as the molecule, how does the inhibition read?
The inhibition was 74%.

How did the inhibition turn out when `Clc1ccc(-n2cc(CN3CCc4c([nH]c5ccccc45)C3)nn2)cc1Cl` was run?
Its inhibition is 73%.

With `Cc1ccc(-n2cc(CN3CCc4c([nH]c5ccccc45)C3)nn2)c([N+](=O)[O-])c1` as the molecule, how does the inhibition read?
Its inhibition is 71%.

`Clc1ccc(-n2cc(CN3CCc4c([nH]c5ccccc45)C3)nn2)cc1` was tested. Which inhibition did it give?
The inhibition was 73%.

`CC(C)c1cccc(-n2cc(CN3CCc4c([nH]c5ccccc45)C3)nn2)c1` was tested. Which inhibition did it give?
Its inhibition is 40%.

For `Clc1ccc(-n2cc(CN3CCc4ccccc43)nn2)cc1`, which inhibition is on record?
Its inhibition is 42%.

With `FC(F)(F)c1ccc(-n2cc(CN3CCc4c([nH]c5ccccc45)C3)nn2)cc1` as the molecule, how does the inhibition read?
The inhibition was 79%.

`Clc1ncccc1-n1cc(CN2CCc3c([nH]c4ccccc34)C2)nn1` was tested. Which inhibition did it give?
The inhibition was 72%.
